APP 5'UTR act: activators of APP 5'UTR luciferase reporter, primary screen, SH-SY5Y cells. SH-SY5Y APP 5'UTR luciferase reporter, luminescence; zero percent = DMSO vehicle wells. activation, % at 2 µM. AID 1276, 2008. actives 1% (n = 190,000);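 active = activation above a set limit, based on mean plus 3 SD of controls, cut at about 140% in these data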
STAT3 activator: IL-6 driven STAT3 reporter potentiators, primary screen, U3A cells, luciferase, luminescence, MLSCN library | IL-6 STAT3-luciferase reporter; 100% = signal with IL-6 EC80 alone | activation (% of control), % at 5.6 µM | actives 0.91% (n = 190,000) | AID 871, 2007;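 active = activation above the screen-wide mean of compound activation plus 3 SD, cut at about 130% in these data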;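 note: 0% = background luminescence of wells with medium and substrate only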
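Material: STAT3-luciferase reporter U3A cells; Probe or stimulus: IL-6 (33 ng/mL); Incubation: compound pre-incubation 1 h before IL-6, then 6 h stimulation at 37 °C; Technique: luminescence from STAT3-driven luciferase reporter; Evaluation: % activation versus median of IL-6-stimulated wells; Controls: IL-6-only high control.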
STAT3 inh: IL-6 driven STAT3 reporter inhibitors, primary screen, U3A cells, luciferase, luminescence, MLSCN library. actives 0.89% (n = 190,000). IL-6 STAT3-luciferase reporter; host cell line lacks STAT1. inhibition, % at 5.5 µM;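 active = inhibition above the mean inhibition across all screened compounds plus 3 SD, cut at about 44% in these data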;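 note: 0% = DMSO only wells and 100% = 100 µM nifuroxazide control wells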
STAT1 blocker: STAT1 signaling inhibitors, primary screen, cell-based, HTS, luciferase reporter; NIH 3T3 STAT1-luciferase reporter, IFN-gamma, luminescence; inhibition, % at 5.5 µM; actives 0.35% (n = 200,000); AID 920, 2007;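 active = inhibition above a set limit, the mean inhibition across all tested compounds plus 3 SD, cut at about 34% in these data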;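 note: 0% = IFN-gamma with DMSO and 100% = IFN-gamma with 300 µM nifuroxazide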
STAT1 activator: STAT1 signaling activators, primary screen, cell-based, HTS, luciferase reporter; NIH 3T3 STAT1-luciferase reporter, IFN-gamma, luminescence; 100% = IFN-gamma alone, no compound; activation (% of control), % at 5.5 µM; actives 2.6% (n = 200,000); AID 932, 2007;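 active = activation above the screen-wide mean activation plus 3 SD, cut at about 130% in these data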;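 note: raw ratio to IFN-gamma control signal so 100% means no change and 0% no light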
NF-kB neuron act: activators of NF-kB expression in neurons, primary screen, cell-based, HTS. human neuronal cells, NF-kB reporter expression; active compounds read high. fold change at 12.5 µM. actives 1.6% (n = 190,000); in the data active = fold change above about 3.3
The depositor's hits bear a star; / = not tested or not shown. Shown are actives, neighbours in structure and some others; about 4.9% of the full set was active somewhere.

SMILES	APP 5'UTR act	STAT3 activator	STAT3 inh	STAT1 blocker	STAT1 activator	NF-kB neuron act
Fc1cccc(/C=N/Nc2ccccn2)c1	113	100	4	-41	138*	2.3
Cc1ccc(CCc2nnc(SCC(=O)Nc3cccc(Cl)c3)n2-c2ccccc2)o1	-2	106	-9	1	99	1
COc1ccc(NS(=O)(=O)c2cccc(NC(=O)C34CCC(CC3)C4)c2)cc1	8	87	18	16	85	0.61
CCn1c(SCc2nc3ccccc3c(=O)[nH]2)nnc1C(C)NC(=O)c1ccccc1F (configuration not stated)	3	102	3	2	97	0.85
CCCN(C(=S)Nc1ccccc1)C1CCS(=O)(=O)C1 (configuration not stated)	-3	91	20	5	96	1.1
COc1ccc(/C=N/OCC(=O)Nc2nc3ccccc3s2)cc1	2	104	-1	-7	106	1
O=C(Nc1nc2ccccc2[nH]1)c1ccccc1F	-1	13	101*	78*	30	0.37
CCCC(=O)Nc1ccc(C#Cc2ccccc2)cc1	121	146*	-43	-44	140*	2.9
Fc1ccc(NC(=S)Nc2cc(-c3ccccc3)[nH]n2)cc1Cl	18	115	-13	-1	98	1.1
COc1ccccc1NC(=S)NCc1ccc2c(c1)OCO2	0	99	4	1	99	1.2
O=C(CNS(=O)(=O)c1ccccc1)Nc1ccc2c(c1)OCO2	1	104	3	2	98	1.3
COc1cc(OC)cc(C(=O)Nc2nc3ccccc3[nH]2)c1	105	99	5	-34	131*	1.9
CCCCNC(=O)N(C)c1nc2ccccc2s1	74	114	-12	-38	133*	2.6
CN(C)/C=C1/N=C(c2ccccc2)OC1=O	-6	86	21	-7	106	1.4
O=C(Cc1c(F)cccc1Cl)Nc1nc2ccccc2s1	51	105	-1	-43	135*	1
COc1cc2c(cc1NC(=O)C1CCCO1)oc1ccccc12 (configuration not stated)	162*	166*	-76	-51	147*	5.6*
Fc1ccc(Cn2ccc(-c3cnc(-c4ccccc4)s3)n2)cc1	18	85	24	-34	131*	2.6
COC(=O)c1c(NC(=O)C2SC(=NC3CCCCC3)C(C(N)=O)=C2N)sc2c1CCCC2 (configuration not stated)	1	108	-3	9	91	0.7
C=CCn1c(C)c(C(C)=O)c(N2CCN(C(c3ccccc3)c3ccccc3)CC2)nc1=S	-8	94	12	-5	107	0.56
CCC(Sc1nc2ccccc2s1)C(=O)Nc1cc(C)on1 (configuration not stated)	-1	107	-7	0	100	0.94
CC(=O)Nc1ccc2nc(NC(=O)COc3ccccc3)sc2c1	30	97	11	-19	115	1
O=C(Nc1cc2c(cc1Br)OCCO2)c1cccs1	43	100	0	-21	120	2.2
CC(=O)C1=C(O)C(=O)N(CCc2ccccc2)C1c1ccccc1[N+](=O)[O-] (configuration not stated)	-1	120	-27	5	96	0.94
O=C1c2ccccc2C(=O)C12OC2c1ccc(Cl)cc1Cl (configuration not stated)	-25	101	0	-1	100	4.1*
COc1cc(OC)cc(C(=O)N=c2sc3ccccc3n2C)c1	146*	110	-10	-43	139*	1.2
SMILES	APP 5'UTR act	STAT3 activator	STAT3 inh	STAT1 blocker	STAT1 activator	NF-kB neuron act
O=C1c2ccccc2S(=O)(=O)N1CC1CC(c2ccc(Cl)cc2)=NO1 (configuration not stated)	100	100	4	-43	139*	1.4
O=c1sc(Nc2ccccc2)nc2ccccc12	19	95	8	11	88	0.88
Cc1cc(C)nc(NC(=O)Cc2ccc(Br)cc2)n1	10	100	9	7	94	1
CCOC(=O)c1cc(-c2ccc(C)cc2)nc2nc(SC)[nH]c(=O)c12	3	85	16	1	99	4*
CN(C)CCCN(C(=O)/C=C/c1cccs1)c1nc2c(F)cccc2s1	29	98	13	0	99	5.4*
CC1(C)CC(=O)c2c(O)cc(OCc3ccc(Br)cc3)cc2O1	139*	117	-14	-50	146*	1.5
Cc1sc(NC(=O)C2CCCCC2)c(C#N)c1-c1ccccc1	46	111	-9	-33	130*	1.4
C=CCN1C(=O)c2cccc3c(N4CCCCC4)ccc(c23)C1=O	28	95	8	-30	126	1.6
CCOC(=O)C1=NN(C(=O)Nc2ccc(OC)cc2)C2C(=O)N(c3cccc(C(F)(F)F)c3)C(=O)C12 (configuration not stated)	-12	96	10	-2	102	1.1
COc1cccc(CN(c2ccc3c(c2)CCC3)S(=O)(=O)c2ccc(-n3cnnn3)c(OC)c2)c1	1	103	-5	-10	109	0.79
c1cc(Nc2ncnc3sccc23)cc(-c2nnc3n2CCCCC3)c1	18	96	10	9	92	0.68
CN1CCN(C(=S)c2ccc(-c3cccc(Cl)c3Cl)o2)CC1	124	114	-11	-50	144*	2.6
Cc1cccc(-c2noc(-c3ccc(Cl)cc3[N+](=O)[O-])n2)c1	178*	115	-20	-10	109	5.3*
O=C(Cc1ccccc1)Nc1ccc(NC(=O)c2ccco2)nc1	34	98	3	-40	136*	1.9
CC(C)CC(=O)NC(=S)Nc1sc2c(c1C(N)=O)CCC2	55	105	-1	-51	144*	1.5
Cc1c(N=C2NC(=O)/C(=C/c3cccc([N+](=O)[O-])c3)S2)c(=O)n(-c2ccccc2)n1C	-12	102	0	-3	103	1.1
COc1cc(/C=N/Nc2ccccc2[N+](=O)[O-])cc(OC)c1O	3	95	9	10	91	1.3
COc1ccc(OC)c(-c2csc(NC(=O)C3COc4ccccc4O3)n2)c1 (configuration not stated)	4	88	20	2	97	1.4
Cc1ccc(NC(=O)CCCc2ccccc2)nc1	73	112	-6	-43	138*	1.2
CC(=O)c1ccc(NC(=S)NCc2cccnc2)cc1	-13	92	13	3	96	0.83
O=C(Nc1ccc(S(=O)(=O)N2CCCCC2)cc1)c1ccc(CN2CCc3ccccc3C2)cc1	-15	33	87*	31	72	0.61
COc1ccccc1/C=N/Nc1nncc2ccccc12	37	97	3	-55	150*	1.7
CN(C)c1ccc(N/C=C/C(=O)c2ccccc2)cc1	125	33	84*	45*	59	2
